# MPTP inh = permeability transition pore inhibition; isolated mouse mitochondria, Ca2+ swelling absorbance, 30 min; 360,000 tested, 1.4% active; inhibition, % at 10 µM; AID 602449;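 active means inhibition of 50% or more, scaled per plate between neutral and stimulator controls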;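 further: 0% = DMSO wells given calcium and 100% = 1 mM EGTA wells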
# ATG4B inh = ATG4B (human) cysteine protease inhibition; Q9Y4P1; AID 504462; inhibition, % at 8.33 µM; 340,000 tested, 0.51% active; ATG4B cleavage of LC3-PLA2, NBD-HPC fluorescence, 1 h; in the data active means inhibition above about 40%
# Target sequence (Q9Y4P1 whole entry, looked up): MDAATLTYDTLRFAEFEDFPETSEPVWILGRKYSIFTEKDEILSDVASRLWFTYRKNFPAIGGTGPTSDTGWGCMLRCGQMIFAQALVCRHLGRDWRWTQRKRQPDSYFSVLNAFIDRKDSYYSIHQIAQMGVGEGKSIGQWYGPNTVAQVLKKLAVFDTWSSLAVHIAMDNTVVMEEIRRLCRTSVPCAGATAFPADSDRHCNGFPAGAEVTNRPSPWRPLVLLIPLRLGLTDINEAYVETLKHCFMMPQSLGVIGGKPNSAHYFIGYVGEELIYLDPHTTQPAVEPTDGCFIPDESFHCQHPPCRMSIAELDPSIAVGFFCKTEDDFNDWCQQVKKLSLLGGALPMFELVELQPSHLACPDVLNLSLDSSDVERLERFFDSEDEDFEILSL
# MT1-MMP act inh = inhibitors of human MT1-MMP activation; P50281; AID 651647; GFP/RFP ratio change, % at 20 µM; 360,000 tested, 0.061% active; HT1080 RFP-PRO-GFP cells, GFP/RFP ratio fluorescence, overnight; percent of plate control window, DMSO zero;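 active means GFP/RFP ratio change of at least 30% with cell ATP level not reduced by more than half and red fluorescence within 50% of control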
#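 Assay system: HT1080 RFP-PRO-GFP cells | Dosing: 20 µM single dose, 1% DMSO | Incubation: Cells overnight before dosing, compound overnight, 37 °C, 5% CO2 | Evaluation: GFP/RFP fluorescence ratio | Control set: DMSO-only wells and HT1080 RFP-L50D-GFP cell wells as references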
# SKN-1 block = inhibitors of C. elegans SKN-1; inhibition, % at 21.8 µM; C. elegans VP596 Pgst-4::GFP/RFP ratio, acrylamide-induced, 24 h; AID 624304; 360,000 tested, 0.49% active;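 active means interference check ratio from 0.5 to 1.5 plus GFP to RFP signal ratio inhibition reaching or exceeding a fixed threshold, cut at about 30% in these data, passing the limit was not always enough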
# Rh123 counter = Rhodamine 123 counter-screen of mitochondrial pore hits; shares compounds with MPTP inh; isolated mitochondria, membrane potential, Rhodamine 123 fluorescence; inhibition, % at 10 µM; 5,000 tested, 78% active; AID 624504; in the data active means inhibition above about 22%;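 further: 0% = DMSO vehicle and 100% = positive control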
# MPTP abs DR = MPTP inhibition, dose response swelling confirmation; shares compounds with MPTP inh; isolated mitochondria swelling, absorbance; IC50, µM; 780 tested, 58% active; AID 651561; in the data active means IC50 below about 20 µM
# MPTP counter DR = active in counter-screen for permeability transition pore inhibitors | shares compounds with MPTP inh | isolated mitochondria counterscreen, fluorescence read-out | IC50, µM | 780 tested, 49% active | AID 651564; in the data active means IC50 below about 80 µM
# Numbers without * were called inactive; i = inactive; / = not tested or not shown. Shown are actives, neighbours in structure and some others; about 2.3% of the full set was active somewhere.
SMILES,MPTP inh,ATG4B inh,MT1-MMP act inh,SKN-1 block,Rh123 counter,others
CC(C)(C)OC(=O)NCCCCCc1cn([C@@H](CO)C(=O)NCCCCCCCCCCC(=O)N2CCN(C(=O)OC(C)(C)C)CC2)nn1,99*,-6,1,2,109*,
Cn1cc(Cl)c(C(=O)NC(=S)Nc2sc3c(c2C#N)CCCCC3)n1,83*,-13,5,8,21*,
CC(C)(C)CC(C)(C)SSc1n[nH]c(=S)s1,51*,-1,3,20,37*,
COc1ccc(CCn2cnc3c([nH]c4ccccc43)c2=O)cc1,2,1,-5,8,/,
CC(OC(=O)c1ccc2c(c1)OCO2)C(=O)NC1CCCCC1 (stereo unspecified),-1,/,-1,0,/,
CCc1ccc(OCc2cnc(Cl)s2)cc1,-1,0,2,16,/,
COc1cccc(NC(=O)c2nnn(CC(=O)Nc3cc(C)cc(C)c3)c2N)c1,0,0,2,-2,/,
Fc1ccccc1CNCCC(Cc1ccccc1)c1ccc2c(c1)OCO2 (stereo unspecified),85*,10,-4,7,-1,MPTP abs DR=5.4*;MPTP counter DR=16*
O=C(NC(=S)Nc1cccc(C(F)(F)F)c1)c1ccc2nonc2c1,73*,3,1,-10,81*,
COc1cccc(OC)c1C(=O)NC(=S)NCc1cccnc1,-2,-2,2,-11,/,
CCOc1ccc(NC(=O)c2ccccc2NS(=O)(=O)c2ccc(F)cc2)c([N+](=O)[O-])c1,92*,12,-5,6,94*,
O=C(CSc1nncs1)Nc1ccc(Cl)cc1C(F)(F)F,2,4,1,15,/,
O=C(NCCCO)C(=O)NCc1ccncc1,-1,10,2,0,/,
COC(=O)c1ccc(NC(=S)NCCc2ccccc2C)cc1,100*,3,2,1,83*,
Cc1cc(C)cc(C(=O)NC(CC(N)=O)c2ccc(NCC3CC3)c([N+](=O)[O-])c2)c1 (stereo unspecified),1,3,4,3,/,
CCOc1ccccc1NC(=O)CSc1nc2nc(-c3cccs3)cc(C(F)(F)F)c2c(=O)[nH]1,69*,28,5,-3,55*,
CC(C)Cn1c(N)c(C(=O)CSc2ccc3c(c2)OCCO3)c(=O)n(C)c1=O,99*,-9,-17,-7,86*,
COC(=O)CSc1nnc(CNC(=O)c2ccco2)n1-c1ccc(F)cc1,-2,-6,-2,-1,/,
CCSc1nsc(NC(=O)Nc2ccc(F)cc2F)n1,72*,6,7,-18,91*,
COCCCN1C(=O)C(CC(=O)NCCCCc2ccccc2)CC(C(=O)N(C(C)C)C(C)C)=C1C (stereo unspecified),-1,/,-2,5,/,
Cc1ccc(NC(=O)CC(C)CC(=O)NCc2ccccc2)cc1Cl (stereo unspecified),-1,2,7,13,/,
CC(C)N(CC#CCC(O)(c1ccccc1)C1CCCC1)CCO (stereo unspecified),-1,22,-4,6,/,
COc1ccc(N=Cc2cc(Cc3ccccc3Cl)cc([N+](=O)[O-])c2O)cc1OC,62*,94*,13,38*,-5,
COc1ccc(NC(=O)C2(C)CCN2Cc2ccc(OC)c3ccccc23)cc1OC (stereo unspecified),-1,/,7,-7,/,
O=C(Nc1ccccc1N1CCOCC1)c1ccccc1NS(=O)(=O)c1ccc(F)c(F)c1,62*,-3,2,-30,98*,
SMILES,MPTP inh,ATG4B inh,MT1-MMP act inh,SKN-1 block,Rh123 counter,others
N#C/C(=C(/O)c1ccc(F)cc1)c1nc2ccccc2s1,78*,-1,-8,6,96*,
O=[N+]([O-])c1ccc(Sc2nnnn2-c2ccccc2)nc1,/,5,/,/,/,
COCCn1c(C)cc(C(=O)CSc2nc3ccccc3c(=O)[nH]2)c1C,64*,-3,0,-13,14,MPTP abs DR=i;MPTP counter DR=45*
O=C(N/N=C/c1c(O)ccc2ccccc12)c1cccc(C(F)(F)F)c1,99*,8,-268,1,42*,
COC(=O)c1ccccc1COc1cccn2c(N(C)CC3CC3)c(C)nc12,67*,/,10,13,97*,
CC12CCC(C(=O)N3CCC(Cc4ccccc4)CC3)(C(=O)C1=O)C2(C)C (stereo unspecified),5,-2,0,14,/,
C=C1C(=O)c2sccc2C(c2ccc(OC)c(OC)c2)C1COC(C)=O (stereo unspecified),0,5,26,2,/,
CCN(CC#CCC(O)(c1ccccc1)C1CCCC1)C(C)C (stereo unspecified),78*,0,-1,-4,-4,MPTP abs DR=i;MPTP counter DR=>80
O=C(Nc1cc(Sc2nc3ccccc3s2)cc([N+](=O)[O-])c1)c1cccc(F)c1F,94*,5,1,7,71*,
CN(NC(=O)C(=O)NCc1ccco1)C(=O)Nc1ccc(Cl)cc1,85*,/,3,4,109*,
CC(C)(C)C1(C)OC(=O)C(=Cc2ccc(OCC(=O)Nc3ccccc3)cc2)C(=O)O1 (stereo unspecified),67*,-3,-2,-2,-3,
CCn1cc(C(=O)O)c(=O)c2cc(F)c(N3CCN(C(=S)NC(=O)c4ccccc4)CC3)cc21,4,-5,1,-5,/,
COc1ccc(NC(=O)CSc2nc3nc(-c4cccs4)cc(C(F)(F)F)c3c(=O)[nH]2)c(OC)c1,23,4,5,-2,/,
COCC(=O)N1C[C@@H](C)[C@@H](OC)CN(C)C(=O)c2ccc(NC(=O)c3cnccn3)cc2OC[C@H]1C,-2,/,3,4,/,
Cc1ccc(NC2=CC(=O)CC(C)(C)C2)cc1Cl,-1,2,3,5,/,
CNC(=O)c1cc(Oc2ccc(NC(=O)Nc3ccc(Cl)c(C(F)(F)F)c3)cc2)ccn1,57*,10,7,0,46*,
COC(=O)c1ccc(NC(=S)NC2CCCCC2)cc1,90*,-2,14,5,80*,
O=C(CCn1nnc2ccccc21)N1CCC(O)(c2cccc(F)c2)CC1,0,-1,-12,18,/,
Cc1cc(C)cc(CC(Cc2nc3ccccc3[nH]2)c2nc3ccccc3[nH]2)c1 (stereo unspecified),96*,-7,-31,-13,108*,
COC(=O)c1ccccc1NC(=O)CSc1nc(C)cc(C)n1,-1,10,-3,1,/,
COc1ccccc1NS(=O)(=O)c1cc(NC(=S)Nc2cc(C)cc(C)c2)ccc1Cl,97*,-5,-1,-3,94*,
Cc1cc(C)nc(/N=C(\N)Nc2ccc(OCCC(C)C)cc2)n1,100*,-2,-7,15,91*,
c1ccc(-[n+]2nc(Nc3cccc4ccccc34)sc2-c2c3ccccc3cc3ccccc23)cc1,98*,24,14,10,93*,
